Only some compounds are listed: those with a hit (about 2% of all), similar ones and a draw of the others.
NR2E3 ag-1 – inhibitors of NR2E3-RetCOR corepressor binding, primary screen, NR2E3 agonist project, biochemical, TR-FRET, GST-NR2E3, biotin-RetCOR | Photoreceptor-specific nuclear receptor (Homo sapiens), Q9Y5X4 | 1536-well | inhibition of corepressor binding, % at 4.78 µM | 320,000 tested, 0.12% active | AID 2300, 2010;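 active = percent inhibition above the cutoff of mean plus 3 SD of all tested compounds, set per screening campaign, cut at about 20% in these data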
Target sequence (Q9Y5X4 whole entry, looked up): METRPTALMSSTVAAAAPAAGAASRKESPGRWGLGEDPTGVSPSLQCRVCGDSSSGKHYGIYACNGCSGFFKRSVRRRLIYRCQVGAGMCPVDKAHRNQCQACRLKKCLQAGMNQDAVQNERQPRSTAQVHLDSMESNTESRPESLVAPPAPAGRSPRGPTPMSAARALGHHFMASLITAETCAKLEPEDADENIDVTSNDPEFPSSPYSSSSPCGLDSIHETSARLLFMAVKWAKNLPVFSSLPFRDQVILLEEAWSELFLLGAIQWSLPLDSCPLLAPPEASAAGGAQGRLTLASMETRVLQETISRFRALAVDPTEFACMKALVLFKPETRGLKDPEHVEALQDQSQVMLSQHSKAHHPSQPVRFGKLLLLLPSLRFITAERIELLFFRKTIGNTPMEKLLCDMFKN
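Test system: GST-NR2E3 and biotin-RetCOR proteins | Quantity: 1.35 nM GST-tagged NR2E3 final | Medium: Tris pH 7.5 | Also added: 7 nM biotin-RetCOR | Dosing: Compound at 4.8 µM, single dose | Timing: 5 h at 4 °C | Detection: Time-resolved FRET | Read-out basis: Percent inhibition | Benchmarks: Biotin wells as high control, 0.6% DMSO wells as low control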
Rev-erbA mod – modulators of Rev-erb alpha DNA binding, primary screen, biochemical, FITC-DNA, fluorescence polarization, uHTS | Rev-erbα–FITC-DNA binding, 90 min | activity, % at 10 µM | 370,000 tested, 0.79% active;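 active = activity above about 14%, limit read from the data; passing the limit was not always enough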
Neddylation inh – inhibitors of cullin neddylation, primary screen, biochemical, TR-FRET, uHTS, NAE and Ubc12; 360,000 tested, 0.58% active; NEDD8-conjugating enzyme Ubc12 (Homo sapiens) + NEDD8-activating enzyme E1 regulatory …; calls only at 25 µM; in the data active = inhibition above about 36%
PG9 binder – binders of HIV-1 gp120 antibody PG9, primary screen, biochemical, TR-FRET | AID 624416, 2012 | TR-FRET gp120-PG9 antibody binding | HIV-1 gp120 / PG9 antibody interaction | 360,000 tested, 0.43% active | inhibition, % at 6.7 µM; in the data active = inhibition above about 8.5%
NR2E3 ag-2 – NR2E3 agonists in two-hybrid cells, primary screen, cell-based, luminescence, CHO-S, Gal4-NCOR/VP16-NR2E3; 360,000 tested, 0.35% active; inhibition of corepressor binding, % at 3.98 µM; AID 602229, 2012; Photoreceptor-specific nuclear receptor (Homo sapiens), Q9Y5X4; luciferase;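 active = inhibition above the mean of all tested compounds plus 3 SD, cut at about 70% in these data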;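 note: higher means lower luciferase signal from less NR2E3 corepressor binding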
PG9 binder conf – binders of anti-gp120 antibody PG9, confirmation, biochemical, TR-FRET; shares compounds with PG9 binder; TR-FRET PG9 antibody binding; inhibition, % at 6.7 µM; 1,500 tested, 90% active; in the data active = inhibition above about 9%
PGV04 Ab binding – binders of control antibody PGV04, counter-screen for PG9 antibody binder project, biochemical, TR-FRET, distinct HIV envelope site | shares compounds with PG9 binder | TR-FRET PGV04 antibody-gp120 binding | inhibition, % at 6.7 µM | 1,500 tested, 95% active | AID 651604, 2012; in the data active = inhibition above about 9.5%
PG9 binder DR – small-molecule binders of antibody PG9, dose response, biochemical, TR-FRET, HIV-1 gp120 antibody; shares compounds with PG9 binder; TR-FRET PG9 antibody-gp120 binding inhibition; IC50, µM; 95 tested, under 10 active; AID 651848, 2012; in the data active = IC50 below about 10 µM
PGV04 binding DR – binders of control antibody PGV04, dose response, counter-screen for PG9 antibody binder project, biochemical, TR-FRET, distinct HIV envelope site. shares compounds with PG9 binder. TR-FRET binding to control antibody PGV04. IC50, µM. 95 tested, 20% active. AID 651937, 2012
PG126 binding DR – binders of control antibody PG126, dose response, counter-screen for PG9 antibody binder project, biochemical, TR-FRET, distinct HIV envelope site; shares compounds with PG9 binder; TR-FRET binding to antibody PG126, counterscreen; IC50, µM; 95 tested, 20% active
Each line names hits and unclear results; the compound was inactive in the other large screens (follow-up assays come after a bar, where shown). Cut-off read from the data, not from the text of the source, unless noted: active = IC50 below about 9 µM; inactive = the rest.

CCCC1=Nc2cc(C(=O)NCCCN3CCOCC3)ccc2Sc2ccccc21	PG9 binder 12 | PG9 binder conf 11 | PGV04 Ab binding 15
CCNC(=O)c1cc2c(=O)n3cccc(C)c3nc2n(Cc2ccc(C)cc2)c1=N	none (not shown: Neddylation inh)
COc1ccc(C=CC(=O)c2c(N)n(C)c(=O)n(C)c2=O)cc1	none (no result: NR2E3 ag-1, Neddylation inh, NR2E3 ag-2)
COc1ccc(-c2cc3nc(NCc4ccc(C)cc4C)n(C)c(=O)c3s2)cc1OC	PG9 binder 13 (no result: NR2E3 ag-1) | PG9 binder conf 13 | PGV04 Ab binding 20
CCOc1ccc(CC(=O)Nc2c(C(=O)Nc3ccccc3)oc3ccccc23)cc1OCC	PG9 binder 23 (not shown: Neddylation inh) | PG9 binder conf 22 | PGV04 Ab binding 33
COc1ccc(N2CCN(C(=O)COC(=O)COc3cccc(C(F)(F)F)c3)CC2)cc1	none
COc1ccc(-c2cn3nc(SCC(=O)NC4CCCCC4)ccc3n2)cc1	PG9 binder 33 | PG9 binder conf 62 | PGV04 Ab binding 75
CCOC(=O)c1sc2nccc(N(C)C)c2c1N=CNOCc1c(F)cccc1Cl	PG9 binder 10 (not shown: Neddylation inh) | PG9 binder conf 18 | PGV04 Ab binding 25
O=C(c1cccs1)N1CC[C@H]2[C@H](CCCN2Cc2cc(F)cc(F)c2)C1	none (no result: NR2E3 ag-1, Neddylation inh, PG9 binder, NR2E3 ag-2)
Cc1ccc(NC(=O)N2CCC(c3nc4ccc(Cl)cc4[nH]3)CC2)cc1F	none (no result: NR2E3 ag-1, Neddylation inh, PG9 binder, NR2E3 ag-2)
Cc1ccc(-n2c(SCC(N)=O)nc3c(c2=O)C2(CCCC2)Cc2ccccc2-3)cc1	PG9 binder 11 | PG9 binder conf 23 | PGV04 Ab binding 32
COc1ccc(S(=O)(=O)N2CCOCC2)cc1NC(=O)CN1C(=O)NC2(CCC(C)CC2)C1=O (centres undefined)	none (no result: NR2E3 ag-1)
O=C(NCc1ccc(F)cc1)c1cc(C2CCCN(C(=O)c3ccc4c(c3)CCO4)C2)on1 (centres undefined)	none (no result: NR2E3 ag-1)
CCN(CC)CCCN1C(=O)C(O)=C(C(=O)c2cc3cccc(OC)c3o2)C1c1ccncc1 (centres undefined)	PG9 binder 15 | PG9 binder conf 26 | PGV04 Ab binding 37
O=C(NCC1CC1)c1ccc2c3n(nc2c1)-c1ccccc1CO3	none
O=C(Cn1c2ccccc2c(=O)c2cc([N+](=O)[O-])ccc21)Nc1ccccc1Cl	PG9 binder 12 | PG9 binder conf 16 | PGV04 Ab binding 18
O=P(OCC1CCCO1)(OCC1CCCO1)OCC1CCCO1 (centres undefined)	none (no result: NR2E3 ag-1)
COc1ccc2nc(NC(=O)CSc3nc4cccnc4n3C)sc2c1	PG9 binder 26 | PG9 binder conf 29 | PGV04 Ab binding 42
COc1cccc(-n2c(=O)[nH]cc(C(=O)Nc3ccc4c(c3)OCCO4)c2=O)c1	PG9 binder 29 | PG9 binder conf inactive | PGV04 Ab binding inactive
CCCc1nc2ccccc2c(=O)n1CC(=O)c1ccc(OC)cc1	PG9 binder 10.0 | PG9 binder conf 11 | PGV04 Ab binding 15
C=CCN=C1NC(c2cccc(F)c2)C(C(=O)OC)=C(C)N1C (centres undefined)	none (no result: NR2E3 ag-1, Neddylation inh, NR2E3 ag-2)
Cc1cc(N2C(=O)C(O)=C(C(=O)c3ccc(C)o3)C2c2cccc(Cl)c2)no1 (centres undefined)	PG9 binder 8.7 (no result: NR2E3 ag-1) | PG9 binder conf 17 | PGV04 Ab binding 24
CC(=O)C(C(C)=O)c1c(Cl)c(O)c(O)c2c(C(=O)c3ccccc3)coc12	PG9 binder 12 | PG9 binder conf 18 | PGV04 Ab binding 20
CC(=O)c1ccc(N2CCN(S(=O)(=O)c3cccc(S(=O)(=O)N4CCOCC4)c3)CC2)cc1	PG9 binder 16 | PG9 binder conf 18 | PGV04 Ab binding 27
CC(C)c1ccc(NC(=O)Cn2c(=O)oc3cccnc32)cc1	none
Cc1cc(C(F)F)n2ncc(C(=O)N3CCc4ccccc4C3)c2n1	none
O=C(Cc1ccccc1)Nc1nnc(-c2cccs2)s1	PG9 binder 12 | PG9 binder conf 19 | PGV04 Ab binding 31
Cc1cc(OC(=O)c2cc(Cl)ccc2Cl)c([N+](=O)[O-])c(=O)[nH]1	PG9 binder 30 | PG9 binder conf inactive | PGV04 Ab binding 11
O=c1c2cc3cc4c(cc3nc2ncn1Cc1cccnc1)OCO4	none (no result: NR2E3 ag-1, Neddylation inh, PG9 binder, NR2E3 ag-2)
CCN(CC)CCN1C(=O)C(O)=C(C(=O)c2ccco2)C1c1ccccn1 (centres undefined)	none
COC(=O)C1=C(C)N(Cc2cccc(C(F)(F)F)c2)C(=NCc2ccc3c(c2)OCO3)NC1c1ccccc1C(F)(F)F (centres undefined)	none (no result: NR2E3 ag-1, Neddylation inh, NR2E3 ag-2)
O=C(Cn1ccc2cc(S(=O)(=O)N3CCCC3)ccc21)NCc1ccco1	none
CC(=O)O[C@@H](C[C@@H](C)C1=C2C[C@H](O)C3[C@@]4(C)CCC(=O)C(C)(C)C4CC[C@]3(C)[C@@]2(C)CC1)[C@H]1OC1(C)C (some centres undefined)	none (no result: NR2E3 ag-1)
NS(=O)(=O)c1c(Sc2ccccc2C(=O)O)ccc2ccccc12	PG9 binder 15 | PG9 binder conf 15 | PGV04 Ab binding 20
CC(=O)c1sc(NC(=O)c2ccco2)nc1-c1ccccc1	none (no result: Rev-erbA mod, PG9 binder)
O=C(N[C@H](Cc1ccccc1)C(=O)O)[C@H]1O[C@@H](n2ccc(=O)[nH]c2=O)[C@H](O)[C@@H]1O	none (no result: NR2E3 ag-1, Neddylation inh, NR2E3 ag-2)
S=c1nc[nH]c2c1[nH]c1ccc(Cl)cc12	PG9 binder 34 | PG9 binder conf 15 | PGV04 Ab binding 17
O=C(NCc1cccnc1)O[C@H]1CC[C@@]23CCCN2C(=O)CCC[C@H]3C1	none (no result: NR2E3 ag-1, Neddylation inh, PG9 binder, NR2E3 ag-2)

From PubChem BioAssay
